# Laboratory results published in ChEMBL document CHEMBL1221392, “Synthesis and cytotoxic potential of heterocyclic cyclohexanone analogues of curcumin” (Bioorg Med Chem, 2010).
# Active and inactive are the calls of the source. No cut-off for these calls is given here.
# What was measured:
# SK-BR-3 = test: Cytotoxicity against human SKBR3 cells after 5 days by SRB assay; conditions: SK-BR-3, 5 days
# MDA-MB-231 [1] = test: Cytotoxicity against human MDA-MB-231 cells after 5 days by SRB assay; conditions: MDA-MB-231, 5 days
# [2] = Inhibition of NF-kappaB activation in human K562 cells; type: cell-based
# Outline: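 K562 cells electroporated with 5 µg each of a 5× NF-κB-site firefly luciferase reporter and a Renilla phRG-TK plasmid per 2.5 × 10⁶ cells. After 24 h they were resuspended at 1 × 10⁶/ml in RPMI 1640 with 0.1% FCS. Cells were then incubated 30 min before a concentration series was added. Read-out by dual luciferase; IC₅₀ reported.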
# MDA-MB-468 = test: Cytotoxicity against human MDA-MB-468 cells after 5 days by SRB assay; conditions: MDA-MB-468, 5 days
# MDA-MB-231 [3] = test: Induction of apoptosis in human MDA-MB-231 cells assessed as increase in number of apoptotic cells at 2 to 3 uM after 18 hrs by FACScalibur flow cytometry; type: functional
# MDA-MB-231 [4] = test: Induction of apoptosis in human MDA-MB-231 cells assessed as increase in number of apoptotic cells at 2 to 3 uM after 36 hrs by FACScalibur flow cytometry; type: functional
# MDA-MB-231 [5] = test: Induction of apoptosis in human MDA-MB-231 cells assessed as increase in number of apoptotic cells at 1 uM by FACScalibur flow cytometry; type: functional, cell-based
# Outline: (§1)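 Cells seeded at 2 × 10⁵/well in DMEM/HamF12 with 5% FBS and antibiotics, then treated for 12, 18, 24 or 36 h against a 0.1% DMSO vehicle. Staining was Annexin-V-FLUOS/propidium iodide, read by flow cytometry, as apoptotic cells % of total. Mean ± SEM from three independent experiments in triplicate, two-way ANOVA with Bonferroni post-test.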
# MDA-MB-231 [6] = test: Induction of apoptosis in human MDA-MB-231 cells assessed as increase in number of apoptotic cells at 2 uM by FACScalibur flow cytometry; type: functional, cell-based
# Outline: as §1
Compound,EC50 (MDA-MB-231 [1]) [nM],IC50 [2] [nM],other results
COc1cc(/C=C/C(=O)CC(=O)/C=C/c2ccc(O)c(OC)c2)ccc1O [CURCUMIN],7600,15000,IC50 (SK-BR-3): 2400 nM; EC50 (MDA-MB-468): 9700 nM
CN1C/C(=C\c2nccn2C)C(=O)/C(=C/c2nccn2C)C1,> 30000,47000,
O=C1/C(=C/c2cccs2)CCC/C1=C\c1cccs1 [TENYLIDONE],> 30000,> 200000,
CN1C2CCC1/C(=C\c1cccnc1)C(=O)/C2=C/c1cccnc1,12900,4000,
CN1C/C(=C\c2cccs2)C(=O)/C(=C/c2cccs2)C1,> 30000,> 200000,
COc1cc(/C=C2\CCC/C(=C\c3ccc(O)c(OC)c3)C2=O)ccc1O [CYCLOVALONE],2600,10000,
O=C1/C(=C/c2cccnc2)CC/C1=C\c1cccnc1,8600,34000,
O=C1/C(=C/c2ccnc(F)c2)CCC/C1=C\c1ccnc(F)c1,3300,2200,
O=C1/C(=C/c2cccnc2F)CCC/C1=C\c1cccnc1F,3200,3800,
COc1ccc(OC)c(/C=C2\CN(C)C/C(=C\c3cc(OC)ccc3OC)C2=O)c1,1100,6300,IC50 (SK-BR-3): 1100 nM; EC50 (MDA-MB-468): 1100 nM
CN1C2CCC1/C(=C\c1ccncc1)C(=O)/C2=C/c1ccncc1,1100,1500,IC50 (SK-BR-3): 700 nM; EC50 (MDA-MB-468): 600 nM
O=C1/C(=C/c2ccncc2)CCC/C1=C\c1ccncc1,1100,2500,Activity (MDA-MB-231 [3]): <20%; IC50 (SK-BR-3): 200 nM; Activity (MDA-MB-231 [4]): 40%; EC50 (MDA-MB-468): 1900 nM
COc1cc(F)c(/C=C2\CN(C)C/C(=C\c3cc(OC)c(OC)cc3F)C2=O)cc1OC,3800,4000,
O=C1/C(=C/c2cccnc2)CCC/C1=C\c1cccnc1,1500,2500,Activity (MDA-MB-231 [3]): <20%
Cn1cccc1/C=C1\CCC/C(=C\c2cccn2C)C1=O,> 30000,> 200000,
COc1ccc(OC)c(/C=C2\CCC/C(=C\c3cc(OC)ccc3OC)C2=O)c1,> 10000,> 200000,
CN1C/C(=C\c2cccnc2)C(=O)/C(=C/c2cccnc2)C1,2100,800,
COc1cc(/C=C2/C(=O)/C(=C/c3cc(OC)c(OC)c(OC)c3)C3CCC2N3C)cc(OC)c1OC,> 30000,> 200000,
Cn1ccnc1/C=C1\CCC/C(=C\c2nccn2C)C1=O,1900,48000,
COc1cc(/C=C2\CN(C)C/C(=C\c3cc(OC)c(OC)c(OC)c3)C2=O)cc(OC)c1OC,300,900,IC50 (SK-BR-3): 400 nM; EC50 (MDA-MB-468): 300 nM; Activity (MDA-MB-231 [5]): Active
CN1C/C(=C\c2ccncc2)C(=O)/C(=C/c2ccncc2)C1,800,1000,IC50 (SK-BR-3): 600 nM; EC50 (MDA-MB-468): 500 nM; Activity (MDA-MB-231 [6]): Active
COc1cc(/C=C2\CCC/C(=C\c3cc(OC)c(OC)c(OC)c3)C2=O)cc(OC)c1OC,> 30000,,
